From ChEMBL document CHEMBL1764976, “Small molecule inhibitors of retinoic acid 4-hydroxylase (CYP26): synthesis and biological evaluation of imidazole methyl 3-(4-(aryl-2-ylamino)phenyl)propanoates” (J Med Chem, 2011)
Each block holds one molecule with its values, some of them ahead of it. Calls of active or inactive are those of the source. No cut-off for these calls is given here.

Columns and labels:
Cytochrome P450 26A1 = target: T1, Cytochrome P450 26A1 (Homo sapiens, UniProt O43174); assay: Inhibition of CYP26A1 in human MCF7 cell microsomes using [3H]ATRA after 1 hr by scintillation counting; parameters: species or system Microsome
T1 sequence (O43174 whole entry): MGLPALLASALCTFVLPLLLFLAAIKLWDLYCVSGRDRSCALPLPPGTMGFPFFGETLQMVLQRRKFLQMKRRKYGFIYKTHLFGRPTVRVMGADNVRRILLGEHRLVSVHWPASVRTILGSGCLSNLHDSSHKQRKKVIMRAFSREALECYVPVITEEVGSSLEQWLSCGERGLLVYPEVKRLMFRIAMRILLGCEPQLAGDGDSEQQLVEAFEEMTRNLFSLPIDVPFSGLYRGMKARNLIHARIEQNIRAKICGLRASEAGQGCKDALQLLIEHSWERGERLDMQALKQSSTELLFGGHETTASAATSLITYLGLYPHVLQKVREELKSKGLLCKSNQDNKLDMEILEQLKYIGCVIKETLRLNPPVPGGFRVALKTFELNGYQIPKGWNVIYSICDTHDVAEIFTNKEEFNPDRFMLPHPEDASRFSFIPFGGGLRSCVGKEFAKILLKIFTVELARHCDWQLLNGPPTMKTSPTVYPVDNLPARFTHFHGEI
How it was run: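 Cell-free assay on MCF7 CYP26A1 microsomes with [11,12-3H]all-trans-retinoic acid as substrate. IC50 taken from the best fit of a four-point dose-response curve.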

SH-SY5Y [1] = assay: Induction of CYP26A1 mRNA expression in human SH-SY5Y cells at 1 uM after 72 hrs by RT-PCR analysis in presence of 0.1 uM of all-trans retinoic acid; type: functional
How it was run: (§1)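 SH-SY5Y cells exposed 72 h to test agent at 1 μM alone or with 0.1 μM ATRA. Total RNA extracted, reverse transcribed, and quantified by real-time PCR with TaqMan probes for CYP26A1 and β-actin. CYP26A1 was normalized to β-actin and reported as fold increase over cells given ATRA alone.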

SH-SY5Y [2] = assay: Induction of CYP26A1 mRNA expression in human SH-SY5Y cells at 1 uM after 72 hrs by RT-PCR analysis; type: functional, cell-based; how it was run: as §1
Cytochrome P450 2C9 = Cytochrome P450 2C9 (Homo sapiens, UniProt P11712); assay: Inhibition of CYP2C9 in human liver microsomes; type: ADME, Microsome
Cytochrome P450 1A2 = target: T2, Cytochrome P450 1A2 (Homo sapiens, UniProt P05177); assay: Inhibition of CYP1A2 in human liver microsomes; type: ADME, Microsome
T2 sequence (P05177 whole entry): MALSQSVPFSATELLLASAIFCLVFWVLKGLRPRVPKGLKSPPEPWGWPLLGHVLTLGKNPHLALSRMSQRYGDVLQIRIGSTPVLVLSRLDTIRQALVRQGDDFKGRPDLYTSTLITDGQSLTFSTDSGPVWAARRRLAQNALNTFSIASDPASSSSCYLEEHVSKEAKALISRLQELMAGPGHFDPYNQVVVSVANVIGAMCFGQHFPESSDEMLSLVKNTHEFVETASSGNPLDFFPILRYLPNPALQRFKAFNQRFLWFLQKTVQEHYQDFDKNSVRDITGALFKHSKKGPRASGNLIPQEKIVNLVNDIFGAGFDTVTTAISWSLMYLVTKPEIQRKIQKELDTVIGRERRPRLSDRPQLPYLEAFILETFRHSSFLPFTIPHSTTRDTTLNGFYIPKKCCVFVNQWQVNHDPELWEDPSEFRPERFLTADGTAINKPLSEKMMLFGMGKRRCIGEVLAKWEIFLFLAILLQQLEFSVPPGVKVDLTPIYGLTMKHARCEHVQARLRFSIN

Cytochrome P450 2D6 = Cytochrome P450 2D6 (Homo sapiens, UniProt P10635); assay: Inhibition of CYP2D6 in human liver microsomes; type: ADME, Microsome
CYP2C19 = CYP2C19 (Homo sapiens, UniProt P33261); assay: Inhibition of CYP2C19 in human liver microsomes at 0.4 uM; type: ADME, Microsome
CYP2D6 = CYP2D6 (Homo sapiens, UniProt P10635); assay: Inhibition of CYP2D6 in human liver microsomes at 0.4 uM; type: ADME, Microsome
CYP2C9 = CYP2C9 (Homo sapiens, UniProt P11712); assay: Inhibition of CYP2C9 in human liver microsomes at 0.4 uM; type: ADME, Microsome
CYP3A4 = CYP3A4 (Homo sapiens, UniProt P08684); assay: Inhibition of CYP3A4 in human liver microsomes at 0.4 uM; type: ADME, Microsome
CYP1A2 = target: T3, CYP1A2 (Homo sapiens, UniProt P05177); assay: Inhibition of CYP1A2 in human liver microsomes at 0.4 uM; type: ADME, Microsome
T3 sequence (P05177 whole entry): T2 sequence (P05177 whole entry)

Salmonella typhimurium [3] = assay: Mutagenic activity in Salmonella Typhimurium TA98 by Ames test in presence of S9 mixture; type: toxicity, organism-based; conditions: salmonella enterica subsp. enterica serovar typhimurium
How it was run: (§2)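 Ames screen with Salmonella typhimurium strains TA98 and TA100, run with and without S-9 mix.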

Salmonella typhimurium [4] = assay: Mutagenic activity in Salmonella Typhimurium TA100 by Ames test in presence of S9 mixture; type: toxicity, organism-based; conditions: salmonella enterica subsp. enterica serovar typhimurium; how it was run: as §2
[5] = Half life in human liver microsomes; type: ADME, Microsome

CYP2C19, sequence (P33261 whole entry): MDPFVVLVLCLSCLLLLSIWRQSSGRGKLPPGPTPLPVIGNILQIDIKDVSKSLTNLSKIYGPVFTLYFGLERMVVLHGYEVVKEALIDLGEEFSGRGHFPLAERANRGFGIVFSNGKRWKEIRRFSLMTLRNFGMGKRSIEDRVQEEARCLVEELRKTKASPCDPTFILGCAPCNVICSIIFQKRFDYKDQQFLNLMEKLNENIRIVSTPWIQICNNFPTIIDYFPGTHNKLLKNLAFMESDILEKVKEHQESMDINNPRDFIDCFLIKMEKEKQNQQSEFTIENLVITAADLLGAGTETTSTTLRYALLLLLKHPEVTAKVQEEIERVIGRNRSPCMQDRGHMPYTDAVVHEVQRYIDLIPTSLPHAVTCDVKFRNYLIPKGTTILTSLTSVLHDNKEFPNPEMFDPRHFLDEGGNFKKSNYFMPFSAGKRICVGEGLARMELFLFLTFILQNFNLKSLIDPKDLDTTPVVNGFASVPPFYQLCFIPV
CYP2D6, sequence (P10635 whole entry): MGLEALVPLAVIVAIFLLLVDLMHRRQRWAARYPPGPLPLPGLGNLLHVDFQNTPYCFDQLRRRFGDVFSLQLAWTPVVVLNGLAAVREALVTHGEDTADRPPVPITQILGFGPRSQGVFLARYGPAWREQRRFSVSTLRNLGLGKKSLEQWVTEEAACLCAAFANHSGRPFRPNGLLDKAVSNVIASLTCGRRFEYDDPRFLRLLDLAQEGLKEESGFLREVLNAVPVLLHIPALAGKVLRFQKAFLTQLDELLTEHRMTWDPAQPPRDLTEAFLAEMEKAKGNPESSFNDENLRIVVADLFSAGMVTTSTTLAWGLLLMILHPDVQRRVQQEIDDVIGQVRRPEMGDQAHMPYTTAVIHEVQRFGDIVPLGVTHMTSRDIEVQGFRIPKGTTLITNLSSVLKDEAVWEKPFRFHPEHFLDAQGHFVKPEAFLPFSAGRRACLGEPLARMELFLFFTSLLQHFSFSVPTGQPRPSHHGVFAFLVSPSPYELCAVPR
CYP3A4, sequence (P08684 whole entry): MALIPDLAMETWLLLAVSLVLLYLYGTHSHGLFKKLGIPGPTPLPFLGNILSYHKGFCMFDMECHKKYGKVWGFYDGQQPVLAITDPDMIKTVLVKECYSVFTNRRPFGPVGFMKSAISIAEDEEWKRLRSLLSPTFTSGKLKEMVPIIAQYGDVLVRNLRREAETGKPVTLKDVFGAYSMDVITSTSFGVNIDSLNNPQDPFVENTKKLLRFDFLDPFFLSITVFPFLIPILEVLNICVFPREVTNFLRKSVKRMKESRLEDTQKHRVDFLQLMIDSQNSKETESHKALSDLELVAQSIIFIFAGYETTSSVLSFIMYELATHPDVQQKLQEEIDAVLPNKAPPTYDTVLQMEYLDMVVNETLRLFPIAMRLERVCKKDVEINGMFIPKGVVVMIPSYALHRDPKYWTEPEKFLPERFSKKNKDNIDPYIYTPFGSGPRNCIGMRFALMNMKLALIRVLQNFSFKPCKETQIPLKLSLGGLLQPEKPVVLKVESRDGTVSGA
CYP2C9, sequence (P11712 whole entry): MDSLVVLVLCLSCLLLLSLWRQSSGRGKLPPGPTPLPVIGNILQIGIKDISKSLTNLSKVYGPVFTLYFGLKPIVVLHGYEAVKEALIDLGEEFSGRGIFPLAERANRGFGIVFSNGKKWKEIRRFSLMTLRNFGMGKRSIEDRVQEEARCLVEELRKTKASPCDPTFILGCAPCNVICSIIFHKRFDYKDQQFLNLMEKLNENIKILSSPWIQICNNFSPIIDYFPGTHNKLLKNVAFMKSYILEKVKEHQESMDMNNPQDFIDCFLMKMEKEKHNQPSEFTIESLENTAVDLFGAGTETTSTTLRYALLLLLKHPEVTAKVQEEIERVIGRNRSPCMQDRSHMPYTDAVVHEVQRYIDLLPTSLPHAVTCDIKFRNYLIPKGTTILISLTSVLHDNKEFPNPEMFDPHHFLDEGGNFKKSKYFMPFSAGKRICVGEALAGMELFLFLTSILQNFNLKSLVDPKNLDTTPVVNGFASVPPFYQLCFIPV
Cytochrome P450 2D6, sequence (P10635 whole entry): as the sequence (P10635 whole entry) above
Cytochrome P450 2C9, sequence (P11712 whole entry): as the sequence (P11712 whole entry) above

IC50 (Cytochrome P450 26A1): 0.14 µM
Compound: COC(=O)[C@@H](C)[C@H](c1ccc(Nc2ccc3ccccc3c2)cc1)n1ccnc1 (relative stereo)

IC50 (Cytochrome P450 26A1): 0.003 µM
Compound: COC(=O)C(C)(C)C(c1ccc(Nc2ccc3cc(O)ccc3c2)cc1)n1ccnc1 (stereo not drawn)
Activity (SH-SY5Y [1]): Active

IC50 (Cytochrome P450 26A1): > 1 µM
Compound: COC(=O)C(C)(C)C(c1ccc(Cc2ccc3ccccc3c2)cc1)n1ccnc1 (stereo not drawn)

inhibition at 0.4 µM (CYP2C19): 49% | inhibition at 0.4 µM (CYP2D6): 53% | inhibition at 0.4 µM (CYP2C9): 48% | inhibition at 0.4 µM (CYP3A4): 75% | IC50 (Cytochrome P450 26A1): 0.006 µM | inhibition at 0.4 µM (CYP1A2): 15%
Compound: COC(=O)C(C)(C)C(c1ccc(Nc2cccc3ccccc23)cc1)n1ccnc1 (stereo not drawn)
Activity (SH-SY5Y [1]): Active

inhibition at 0.4 µM (CYP2C19): 11% | IC50 (Cytochrome P450 2C9): 1.5 µM | inhibition at 0.4 µM (CYP2D6): 25% | half-life [5]: 5 h | IC50 (Cytochrome P450 1A2): 1.2 µM | inhibition at 0.4 µM (CYP2C9): 41% | inhibition at 0.4 µM (CYP3A4): 60% | IC50 (Cytochrome P450 2D6): 0.6 µM | IC50 (Cytochrome P450 26A1): 0.003 µM | inhibition at 0.4 µM (CYP1A2): 21%
Compound: COC(=O)C(C)(C)C(c1ccc(Nc2ccc3ccccc3c2)cc1)n1ccnc1 (stereo not drawn)
Activity (Salmonella typhimurium [3]): Non-toxic | Activity (Salmonella typhimurium [4]): Non-toxic | fold change (FC) (SH-SY5Y [1]): 5.8

IC50 (Cytochrome P450 26A1): 0.01 µM
Compound: COC(=O)C(C)(C)C(c1ccc(Nc2ccccc2)cc1)n1ccnc1 (stereo not drawn)
Activity (SH-SY5Y [1]): Active

IC50 (Cytochrome P450 26A1): 0.008 µM
Compound: COC(=O)C(C)(C)C(c1ccc(Nc2ccc3cc(OC)ccc3c2)cc1)n1ccnc1 (stereo not drawn)

IC50 (Cytochrome P450 26A1): > 1 µM
Compound: COC(=O)C(C)(C)C(c1ccc(Oc2ccc3ccccc3c2)cc1)n1ccnc1 (stereo not drawn)

IC50 (Cytochrome P450 26A1): 0.05 µM
Compound: COC(=O)[C@H](C)[C@H](c1ccc(Nc2ccc3ccccc3c2)cc1)n1ccnc1 (relative stereo)
Activity (SH-SY5Y [1]): Active

Second part, the molecule before the results:

Compound: CCOc1ccc2ccccc2c1Nc1ccc(C(n2ccnc2)C(C)(C)C(=O)OC)cc1 (stereo not drawn)
IC50 (Cytochrome P450 26A1): 0.125 µM

Compound: COC(=O)C(C)(C)C(c1ccc(Nc2ccc3c(c2)OCO3)cc1)n1ccnc1 (stereo not drawn)
Activity (SH-SY5Y [1]): Active | IC50 (Cytochrome P450 26A1): 0.008 µM

Compound: Clc1cccc(C(c2ccc3[nH]cnc3c2)n2ccnc2)c1 (stereo not drawn) [LIAROZOLE]
Activity (SH-SY5Y [2]): inactive | fold change (FC) (SH-SY5Y [1]): 2.3

Compound: C[C@H]([C@@H](c1ccc(Nc2nc3ccccc3s2)cc1)n1ccnc1)N(C)C
Activity (SH-SY5Y [2]): inactive | IC50 (Cytochrome P450 2C9): 5.9 µM | IC50 (Cytochrome P450 1A2): 8.3 µM | fold change (FC) (SH-SY5Y [1]): 4.7 | IC50 (Cytochrome P450 2D6): 3.9 µM | IC50 (Cytochrome P450 26A1): 0.01 µM

Compound: COC(=O)C(C)(C)C(c1ccc(Nc2ccc(-c3ccccc3)cc2)cc1)n1ccnc1 (stereo not drawn)
IC50 (Cytochrome P450 26A1): 0.25 µM

Compound: COC(=O)[C@@H](C)[C@H](c1ccc(Nc2ccccc2)cc1)n1ccnc1 (relative stereo)
Activity (SH-SY5Y [1]): Active | IC50 (Cytochrome P450 26A1): 0.04 µM

Compound: COC(=O)C(C)(C)C(c1ccc(Nc2nc3ccccc3s2)cc1)n1ccnc1 (stereo not drawn)
inhibition at 0.4 µM (CYP2C19): 91% | inhibition at 0.4 µM (CYP2D6): 11% | inhibition at 0.4 µM (CYP2C9): 87% | inhibition at 0.4 µM (CYP3A4): 46% | IC50 (Cytochrome P450 26A1): 0.1 µM | inhibition at 0.4 µM (CYP1A2): 38%

Compound: COC(=O)C(C)(C)C(c1ccc(Nc2nc3ccccc3o2)cc1)n1ccnc1 (stereo not drawn)
inhibition at 0.4 µM (CYP2C19): 13% | inhibition at 0.4 µM (CYP2D6): 55% | inhibition at 0.4 µM (CYP2C9): 45% | Activity (SH-SY5Y [1]): Active | inhibition at 0.4 µM (CYP3A4): 84% | IC50 (Cytochrome P450 26A1): 0.01 µM | inhibition at 0.4 µM (CYP1A2): 31%

Compound: COC(=O)[C@H](C)[C@H](c1ccc(Nc2ccccc2)cc1)n1ccnc1 (relative stereo)
IC50 (Cytochrome P450 26A1): 0.026 µM
